Measured values taken from PMC4168221 (Clinical Drug Investigation, 2014).

How the values were obtained:
Assay type in all cases: in vivo, human (Japanese patients with type 2 diabetes mellitus)
[1] = Urinary pharmacokinetics of unchanged canagliflozin; conditions: for Ae0–72h% (cumulative urinary excretion rate from time zero to 72 h) / CLR: mean (SD)
Method in brief: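 Per period, urine was collected at 11–0 h pre-dose, then 0–4.5, 4.5–10.5, 10.5–13, 13–24, 24–48 and 48–72 h after a single oral 100 or 200 mg dose. Volumes were recorded, and mixed aliquots were stored at −20 °C. Parent drug was measured by solid-phase extraction then HPLC–MS/MS (validated 1–2,000 ng/mL).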

[2] = system: urinary glucose excretion; test: 24-h urinary glucose excretion, change from baseline; conditions: both doses
Method in brief: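 Each crossover period gave one oral single dose of test compound (100 or 200 mg) 10 min before breakfast, with ≥14-day washout and fixed meals. Change was taken from the baseline day.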

[3] = Safety: adverse events after single doses; conditions: Moderate renal impairment
Method in brief: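 Adverse events were recorded with intensity and relation to drug, then coded by system organ class and preferred term (MedDRA/J 15.0). Adverse drug reactions were events the investigator judged reasonably related. Also checked: laboratory tests, renal function, vital signs, body weight and 12-lead ECG. Patients were hospitalised and received single 100 and 200 mg oral doses in crossover.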

[4] = canagliflozin 100 mg, moderate renal impairment (n = 12)
[5] = canagliflozin 100 mg, normal renal function or mild renal impairment (n = 12)
[6] = canagliflozin 200 mg, moderate renal impairment (n = 12)
[7] = canagliflozin 200 mg, normal renal function or mild renal impairment (n = 12)

Compound: Cc1ccc([C@@H]2O[C@H](CO)[C@@H](O)[C@H](O)[C@H]2O)cc1Cc1ccc(-c2ccc(F)cc2)s1 [Canagliflozin, canagliflozin]
- amount of canagliflozin excreted into urine from 0 to 72 h (urinary excretion ratio of unchanged drug) ([1]; % of the dose, both doses): < 1%
- Ae0–72h% (cumulative urinary excretion rate from time zero to 72 h) [1, 4]: 0.538 (0.229) %
- CLR [1, 4]: 0.064 (0.021) L/h
- Ae0–72h% (cumulative urinary excretion rate from time zero to 72 h) [1, 5]: 0.541 (0.168) %
- CLR [1, 5]: 0.085 (0.037) L/h
- Ae0–72h% (cumulative urinary excretion rate from time zero to 72 h) [1, 6]: 0.480 (0.143) %
- CLR [1, 6]: 0.058 (0.022) L/h
- Ae0–72h% (cumulative urinary excretion rate from time zero to 72 h) [1, 7]: 0.559 (0.182) %
- CLR [1, 7]: 0.080 (0.029) L/h
- ΔUGE24 h in moderate renal impairment relative to normal renal function or mild renal impairment [2]: approximately 70%
- Adverse events Total: Incidence ([3]; canagliflozin 100 mg (n = 12)): 25.0%
- Adverse events Total: No. of events ([3]; canagliflozin 100 mg (n = 12)): 3
- Adverse events Total: No. of subjects ([3]; canagliflozin 100 mg (n = 12)): 3
- Back pain: Incidence ([3]; canagliflozin 100 mg (n = 12)): 0.0%
- Back pain: No. of events ([3]; canagliflozin 100 mg (n = 12)): 0
- Back pain: No. of subjects ([3]; canagliflozin 100 mg (n = 12)): 0
- Blood CPK increased: Incidence ([3]; canagliflozin 100 mg (n = 12)): 0.0%
- Blood CPK increased: No. of events ([3]; canagliflozin 100 mg (n = 12)): 0
- Blood CPK increased: No. of subjects ([3]; canagliflozin 100 mg (n = 12)): 0
- Blood creatinine increased: Incidence ([3]; canagliflozin 100 mg (n = 12)): 0.0%
- Blood creatinine increased: No. of events ([3]; canagliflozin 100 mg (n = 12)): 0
- Blood creatinine increased: No. of subjects ([3]; canagliflozin 100 mg (n = 12)): 0
- Blood glucose increased: Incidence ([3]; canagliflozin 100 mg (n = 12)): 0.0%
- Blood glucose increased: No. of events ([3]; canagliflozin 100 mg (n = 12)): 0
- Blood glucose increased: No. of subjects ([3]; canagliflozin 100 mg (n = 12)): 0
- Constipation: Incidence ([3]; canagliflozin 100 mg (n = 12)): 0.0%
- Constipation: No. of events ([3]; canagliflozin 100 mg (n = 12)): 0
- Constipation: No. of subjects ([3]; canagliflozin 100 mg (n = 12)): 0
- Diarrhea: Incidence ([3]; canagliflozin 100 mg (n = 12)): 0.0%
- Diarrhea: No. of events ([3]; canagliflozin 100 mg (n = 12)): 0
- Diarrhea: No. of subjects ([3]; canagliflozin 100 mg (n = 12)): 0
- Nasopharyngitis: Incidence ([3]; canagliflozin 100 mg (n = 12)): 8.3%
- Nasopharyngitis: No. of events ([3]; canagliflozin 100 mg (n = 12)): 1
- Nasopharyngitis: No. of subjects ([3]; canagliflozin 100 mg (n = 12)): 1
- Pollakiuria: Incidence ([3]; canagliflozin 100 mg (n = 12)): 8.3%
- Pollakiuria: No. of events ([3]; canagliflozin 100 mg (n = 12)): 1
- Pollakiuria: No. of subjects ([3]; canagliflozin 100 mg (n = 12)): 1
- Protein urine present: Incidence ([3]; canagliflozin 100 mg (n = 12)): 8.3%
- Protein urine present: No. of events ([3]; canagliflozin 100 mg (n = 12)): 1
- Protein urine present: No. of subjects ([3]; canagliflozin 100 mg (n = 12)): 1
- Adverse events Total: Incidence ([3]; canagliflozin 200 mg (n = 12)): 8.3%
- Adverse events Total: No. of events ([3]; canagliflozin 200 mg (n = 12)): 1
- Adverse events Total: No. of subjects ([3]; canagliflozin 200 mg (n = 12)): 1
- Back pain: Incidence ([3]; canagliflozin 200 mg (n = 12)): 0.0%
- Back pain: No. of events ([3]; canagliflozin 200 mg (n = 12)): 0
- Back pain: No. of subjects ([3]; canagliflozin 200 mg (n = 12)): 0
- Blood CPK increased: Incidence ([3]; canagliflozin 200 mg (n = 12)): 0.0%
- Blood CPK increased: No. of events ([3]; canagliflozin 200 mg (n = 12)): 0
- Blood CPK increased: No. of subjects ([3]; canagliflozin 200 mg (n = 12)): 0
- Blood creatinine increased: Incidence ([3]; canagliflozin 200 mg (n = 12)): 0.0%
- Blood creatinine increased: No. of events ([3]; canagliflozin 200 mg (n = 12)): 0
- Blood creatinine increased: No. of subjects ([3]; canagliflozin 200 mg (n = 12)): 0
- Blood glucose increased: Incidence ([3]; canagliflozin 200 mg (n = 12)): 0.0%
- Blood glucose increased: No. of events ([3]; canagliflozin 200 mg (n = 12)): 0
- Blood glucose increased: No. of subjects ([3]; canagliflozin 200 mg (n = 12)): 0
- Constipation: Incidence ([3]; canagliflozin 200 mg (n = 12)): 0.0%
- Constipation: No. of events ([3]; canagliflozin 200 mg (n = 12)): 0
- Constipation: No. of subjects ([3]; canagliflozin 200 mg (n = 12)): 0
- Diarrhea: Incidence ([3]; canagliflozin 200 mg (n = 12)): 0.0%
- Diarrhea: No. of events ([3]; canagliflozin 200 mg (n = 12)): 0
- Diarrhea: No. of subjects ([3]; canagliflozin 200 mg (n = 12)): 0
- Nasopharyngitis: Incidence ([3]; canagliflozin 200 mg (n = 12)): 8.3%
- Nasopharyngitis: No. of events ([3]; canagliflozin 200 mg (n = 12)): 1
- Nasopharyngitis: No. of subjects ([3]; canagliflozin 200 mg (n = 12)): 1
- Pollakiuria: Incidence ([3]; canagliflozin 200 mg (n = 12)): 0.0%
- Pollakiuria: No. of events ([3]; canagliflozin 200 mg (n = 12)): 0
